GRIN3A LBD mod – binders of NR3A ligand-binding domain, primary screen, biophysical, differential scanning fluorimetry, uHTS; Glutamate receptor ionotropic, NMDA 3A (GRIN3A) ligand-binding domain; 2.5% of 340,000 active; Tm shift relative to glycine control, % at 25 µM; AID 1259313, 2017; NR3A LBD differential scanning fluorimetry, Tm shift; 0% = protein alone, 100% = glycine-bound protein;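 active means melting temperature shift of at least 10% of the positive control shift, at one fixed dose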
GASC-1 inh – inhibitors of GASC-1 histone demethylase, primary screen, biochemical, fluorescence, DELFIA europium. Lysine-specific demethylase 4C (Homo sapiens), Q9H3R0. GST-JMJD2C(1-420) H3K9me3 demethylation. inhibition, % at 2.35 µM. 0.069% of 330,000 active. AID 2099, 2009;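 active means more than half of a compound's replicate wells show inhibition beyond 50%, single wells judged on their own value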;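 further: signal counts dimethyl H3K9 product captured on neutravidin plate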
T cell HTS – modulators of CD8 T cell-vesicle binding, primary screen, mouse 2C CD8+ T cells, flow cytometry. 2C CD8+ T cell-vesicle binding; active compounds read low. response (vesicle binding), % at 7 µM. 0.068% of 330,000 active. AID 2052, 2009;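 active means response, share of CD8 T cells binding vesicles, and their 90th percentile fluorescence all below set limits, cut at about 80% in these data, passing the limit was not always enough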;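 further: values below 100% mean blocked vesicle binding to the CD8+ T cells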
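Material: 2C TCR transgenic mouse naive CD8+ T cells, MACS-purified. Also added: QL9-charged Drosophila Ld/ICAM-1/B7-1 vesicles. Timing: binding 1.5 h at 37 °C. Measured by: high-throughput flow cytometry with anti-B7-1 and anti-CD8 staining. Read-out: percent CD8+ FL2 mean versus row control. Controls: Unloaded micro-vesicles (low), QL9 vesicles with 0.7% DMSO (high).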
Rtt109 HAT inh – inhibitors of C. albicans Rtt109/Vps75 HAT, primary screen, biochemical, ThioGlo CoA-SH fluorescence, plate reader. AID 540336, 2011. 0.16% of 330,000 active. purified Rtt109/Vps75, 4 h. inhibition, % at 34.9 µM;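 active means inhibition of at least 50% in every replicate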
Target sequence (Q5AAJ8 whole entry, looked up): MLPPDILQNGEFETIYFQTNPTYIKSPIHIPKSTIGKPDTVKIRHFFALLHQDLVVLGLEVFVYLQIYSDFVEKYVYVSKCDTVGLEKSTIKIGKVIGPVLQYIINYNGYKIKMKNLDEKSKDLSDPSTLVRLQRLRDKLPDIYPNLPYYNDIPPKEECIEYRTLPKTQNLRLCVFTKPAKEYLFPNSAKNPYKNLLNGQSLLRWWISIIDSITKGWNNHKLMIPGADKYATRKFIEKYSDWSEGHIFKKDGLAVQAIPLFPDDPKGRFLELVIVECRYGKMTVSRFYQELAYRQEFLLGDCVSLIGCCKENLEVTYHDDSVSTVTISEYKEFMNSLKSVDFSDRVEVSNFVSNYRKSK
Large screens that a line does not name were inactive. The list is not random: actives were taken first. Their share in the collection is about 2.8%.

CN(C)S(=O)(=O)NCC1CCCN(Cc2cc3ccccc3s2)C1 (stereo unspecified)	none
COc1ccc(N2CCN(c3nc(-c4cccs4)nc4ccccc34)CC2)cc1	none
CCCCCn1c(N2CCN(c3cccc(Cl)c3)CC2)nc2c1c(=O)[nH]c(=O)n2C	none
c1ccc(CNc2nc(-c3cccs3)nc3ccccc23)cc1	GRIN3A LBD mod 24 (no result: T cell HTS)
O=C(CCCN1C(=O)S/C(=C\C=C\c2ccccc2)C1=O)Nc1ccc(C(=O)O)cc1	none
COc1ccc(Oc2nc3c(C)cccn3c(=O)c2/C=C(\C#N)C(N)=O)cc1	none
Cc1ccc(C)c(N2CCN(C(=O)C3CCN(c4nnc(N5CCCC5=O)s4)CC3)CC2)c1	none
CCOC(=O)COc1ccc(Br)cc1/C=C\c1[nH]c(=O)[nH]c(=O)c1[N+](=O)[O-]	none
O=C(COC(=O)c1ccc2c(c1)C(=O)N(Cc1ccco1)C2=O)NCC(F)(F)F	none
Cc1ccccc1Nc1nc(N)c2ccccc2n1	none (no result: Rtt109 HAT inh)
C[C@H](CO)N1C[C@H](C)[C@@H](CN(C)C(=O)Nc2ccccc2)Oc2ccc(NC(=O)Nc3ccc(C(F)(F)F)cc3)cc2C1=O	GRIN3A LBD mod 11.4 (no result: GASC-1 inh)
Cc1cc(N/N=C/c2ccc(F)cc2)nc(NCc2ccccc2)n1	GRIN3A LBD mod 35 (no result: Rtt109 HAT inh)
O=C(Cc1ccc(F)cc1)NC1CCS(=O)(=O)C1 (stereo unspecified)	none
O=C(Nc1cc(S(=O)(=O)Nc2ccc(Cl)cc2)ccc1O)c1ccc(S(=O)(=O)N2CCCCCC2)cc1	GRIN3A LBD mod 30
Nc1c(C(=O)Nc2ccccc2F)sc2nc(-c3ccco3)ccc12	none
COc1ccc(C)cc1S(=O)(=O)N1CCN(C(=O)c2ncoc2-c2cccc(F)c2)CC1	none
CCOC(=O)/C(C#N)=C1/C=CN(c2ccccc2)C=N1	GRIN3A LBD mod 14.0
C[C@H](CO)N1C[C@H](C)[C@H](CN(C)Cc2ccc(Oc3ccccc3)cc2)Oc2ccc(NC(=O)Nc3cccc4ccccc34)cc2CC1=O	GRIN3A LBD mod 12
COc1cc2c(cc1NC(=S)Nc1cccc(C(F)(F)F)c1)oc1ccccc12	GRIN3A LBD mod 29
O=C(/C=C/Nc1ccc(S(=O)(=O)Nc2ncccn2)cc1)c1ccc(Cl)c(Cl)c1	none
CCCCCn1c(CN2CCN(c3cc(Cl)ccc3C)CC2)nc2c1c(=O)[nH]c(=O)n2C	GRIN3A LBD mod 24
COc1cc(NC(=O)c2cc3c(Cl)nc4ccccc4c3s2)cc(OC)c1OC	none
CCOC(=O)c1sc(/N=C/c2ccc(O)cc2O)cc1C	GRIN3A LBD mod 14
Cc1cc(=O)n2[nH]c(SCc3c(F)cccc3Cl)nc2n1	none
Clc1ccc(/C=C\c2nccc3c2[nH]c2ccccc23)cc1	GRIN3A LBD mod 20 (no result: T cell HTS)
CC(C1=C(CCN(C)C)Cc2ccccc21)c1ccccn1 (stereo unspecified)	none (no result: GASC-1 inh, T cell HTS)
O=S(=O)(c1ccccc1)N1CCN(C(=S)Nc2ccc(F)cc2)CC1	none
O=C(Nc1ccccc1)Nc1nnc(/C=C/c2ccccc2Cl)s1	GRIN3A LBD mod 37
Cc1cc(SCC(=O)c2ccc3c(c2)OCO3)nc2ccccc12	none
CCOc1ccc(S(=O)(=O)N2CCOCC2)cc1NC(=O)CSCC(=O)Nc1cccc(C)c1	T cell HTS 0.0
CC(=O)NS(=O)(=O)c1ccc(NC(=O)c2ccc3c(c2)OCO3)cc1	none (no result: T cell HTS)
CCCCn1c(N)c(N(CC(C)C)C(=O)CSCc2c(C)noc2C)c(=O)[nH]c1=O	none
O=C(Nc1ccc(NC(=O)c2cccc([N+](=O)[O-])c2)cc1)c1cccc([N+](=O)[O-])c1	none
Cc1ccc(CSCC(=O)N(CCC(C)C)c2c(N)n(Cc3ccccc3)c(=O)[nH]c2=O)cc1	none
Cc1ccc(S(=O)(=O)c2c(C)nn(C(C)(C)C)c2OC(=O)C2CCCC2)cc1	GRIN3A LBD mod 10.2
Cc1cc(C)nc(NS(=O)(=O)c2ccc(NC(=O)Nc3ccccc3)cc2)n1	GRIN3A LBD mod 18.6
Cc1cc(=O)n2[nH]c(SCc3ccccc3Cl)nc2n1	GRIN3A LBD mod 18 (no result: Rtt109 HAT inh)
Cc1ccc(C)c(-c2cc(C(=O)Nc3cccnc3)c3ccccc3n2)c1	GRIN3A LBD mod 11.1
OCCCCNCc1cc(Br)ccc1OCc1ccccc1F	T cell HTS 26.8
COc1ccc(/C=N/NC(=O)c2ccc(COCC(F)(F)C(F)F)cc2)cc1	GRIN3A LBD mod 12
COC(=O)c1sc(=S)n(-c2cc(F)ccc2F)c1N	none
COc1ccc(-c2nn(-c3ccccc3)cc2/C=N/n2cnnc2)cc1OC	Rtt109 HAT inh inconclusive
COc1ccc(C(=O)Nc2ccc(NC(=O)c3cccs3)cc2)cc1[N+](=O)[O-]	GRIN3A LBD mod 24
O=C(COc1ccc(C(=O)NCCN2CCOCC2)cc1)Nc1cccc(C(F)(F)F)c1	none
O=C(O)COc1ccc(Br)cc1CP(=O)(c1ccccc1)c1ccccc1	none
CC1CCN(CCCNC(=O)C2CC(=O)N(C3CCCCCC3)C2)CC1 (stereo unspecified)	none
O=C1CC(SC(=Nc2ccccc2)Nc2ccccc2)C(=O)N1c1cccc(Cl)c1 (stereo unspecified)	GRIN3A LBD mod 10
COc1ccc(-c2nc(N=Nc3ccc(O)cc3)n[nH]2)cc1	GRIN3A LBD mod 13
Cc1ccccc1C(=O)Nc1ccc(C(=O)N/N=C/c2ccc(O)c(Br)c2)cc1	GRIN3A LBD mod 28
Cc1ccc(-c2[nH]nc3c2C(c2ccsc2)C(C#N)=C(N)O3)cc1 (stereo unspecified)	GRIN3A LBD mod 12
COc1ccc([C@H]2CC(=O)C=C(c3ccc4[nH]ccc4c3)C2)cc1OC	none
Cc1cccc(OCC(=O)Nc2cccc(O)c2)c1	none
O=C1CN(C(=O)c2ccccc2)c2ccccc2N1	none
Cc1ccc(NC(=O)Nc2ccc3c(c2)OCO3)c(Br)c1	GRIN3A LBD mod 18.6
Clc1ccccc1/C=N/N1CCN(Cc2ccccc2)CC1	none
O=S(=O)(c1ccc(F)cc1)N1CCn2c(nc3ccccc32)C1	GRIN3A LBD mod 14
NS(=O)(=O)c1ccc2nc(NC(=O)c3ccc4c(c3)OCCO4)sc2c1	none
CC(=O)O[C@]1(C(C)=O)CC[C@H]2[C@@H]3C[C@H](C)C4=CC(=O)CC[C@]4(C)[C@H]3CC[C@@]21C	none (no result: GASC-1 inh)
Cc1cccc(S(=O)(=O)c2c(N)n(/N=C/c3cccnc3)c3nc4ccccc4nc23)c1	GRIN3A LBD mod 45
COc1cccc(Oc2cn[nH]c2-c2ccc(OC)cc2O)c1	GRIN3A LBD mod 22.2, Rtt109 HAT inh inconclusive
Oc1c(Cl)cc(Cl)cc1/C=N/NC(=S)NC1CC2C=CC1C2 (stereo unspecified)	GRIN3A LBD mod 12
O=C(c1cc(C2CC2)nc2ccccc12)N1N=C(C(F)F)CC1(O)C(F)F (stereo unspecified)	none
Nc1[nH]c2cc([N+](=O)[O-])ccc2c1-c1ccccn1	GRIN3A LBD mod 31
CN1C[C@@H]2[C@@H]3C(=O)N(Cc4ccccc4)C(=O)[C@@H]3[C@](C)(C1=O)N2C(=O)c1ccc(F)cc1	none (no result: GASC-1 inh, T cell HTS)

Bioassay records: PubChem, several laboratories
